How the values were obtained:
Settings in all cases: stereoisomer not certain
OR52K2 (Homo sapiens) = OR52K2 (Homo sapiens) (UniProt Q8NGK3)
Outline: (§1)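 Values were gathered from published papers (main text and supplementary material), with extra details requested from the original authors when needed, and checked for typos and inconsistencies. Each receptor–molecule pair is called responsive (active) if the original authors judged the measured signal statistically different from baseline, and non-responsive (inactive) otherwise. Assay methods varied by source, often transient mammalian cell-line luciferase assays. Recorded details include cell line, G-protein, co-transfected protein and tags.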

OR52L1 (Homo sapiens) [1] = target: OR52L1 (Homo sapiens) (UniProt Q8NGH7)
Outline: as §1

OR52M1 (Homo sapiens) = OR52M1 (Homo sapiens) (UniProt Q8NGK5)
Outline: as §1

OR52N1 (Homo sapiens) = OR52N1 (Homo sapiens) (UniProt Q8NH53)
Outline: as §1

OR52N2 (Homo sapiens) = OR52N2 (Homo sapiens) (UniProt Q8NGI0)
Outline: as §1

OR52N4 (Homo sapiens) = OR52N4 (Homo sapiens) (UniProt Q8NGI2)
Outline: as §1

OR52N5 (Homo sapiens) = OR52N5 (Homo sapiens) (UniProt Q8NH56)
Outline: as §1

OR52R1 (Homo sapiens) = OR52R1 (Homo sapiens) (UniProt Q8NGF1)
Outline: as §1

OR52W1 (Homo sapiens) = OR52W1 (Homo sapiens) (UniProt Q6IF63)
Outline: as §1

OR56A1 (Homo sapiens) = OR56A1 (Homo sapiens) (UniProt Q8NGH5)
Outline: as §1

OR56A3 (Homo sapiens) = OR56A3 (Homo sapiens) (UniProt Q8NH54)
Outline: as §1

OR56A5 (Homo sapiens) = OR56A5 (Homo sapiens) (UniProt P0C7T3)
Outline: as §1

OR56B1 (Homo sapiens) = OR56B1 (Homo sapiens) (UniProt Q8NGI3)
Outline: as §1

OR56B4 (Homo sapiens) = OR56B4 (Homo sapiens) (UniProt Q8NH76)
Outline: as §1

OR5A1 (Homo sapiens) = OR5A1 (Homo sapiens) (UniProt Q8NGJ0)
Outline: as §1

OR5A1 D183N = test system: OR5A1 D183N
Outline: as §1

OR5A2 (Homo sapiens) = OR5A2 (Homo sapiens) (UniProt Q8NGI9)
Outline: as §1

OR52L1 (Homo sapiens) [2] = target: OR52L1 (Homo sapiens) (UniProt Q8NGH7); remark: listed apart in the source
Outline: as §1

OR52Z1P (Homo sapiens) = OR52Z1P (Homo sapiens) (UniProt P0C646)
Outline: as §1

OR56A4 (Homo sapiens) = OR56A4 (Homo sapiens) (UniProt Q8NGH8)
Outline: as §1

Measured: odorant receptor agonist call

Chain of OR5A1 (Homo sapiens) (Q8NGJ0 whole entry): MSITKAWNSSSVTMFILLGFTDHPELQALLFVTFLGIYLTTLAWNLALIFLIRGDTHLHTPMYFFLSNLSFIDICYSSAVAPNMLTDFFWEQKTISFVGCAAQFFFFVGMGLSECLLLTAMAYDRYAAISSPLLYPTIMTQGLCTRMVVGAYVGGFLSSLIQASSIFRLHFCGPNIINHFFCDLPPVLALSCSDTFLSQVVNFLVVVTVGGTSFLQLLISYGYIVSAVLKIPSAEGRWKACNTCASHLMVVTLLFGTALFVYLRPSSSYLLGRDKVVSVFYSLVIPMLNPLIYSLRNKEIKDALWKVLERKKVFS
Chain of OR52N5 (Homo sapiens) (Q8NH56 whole entry): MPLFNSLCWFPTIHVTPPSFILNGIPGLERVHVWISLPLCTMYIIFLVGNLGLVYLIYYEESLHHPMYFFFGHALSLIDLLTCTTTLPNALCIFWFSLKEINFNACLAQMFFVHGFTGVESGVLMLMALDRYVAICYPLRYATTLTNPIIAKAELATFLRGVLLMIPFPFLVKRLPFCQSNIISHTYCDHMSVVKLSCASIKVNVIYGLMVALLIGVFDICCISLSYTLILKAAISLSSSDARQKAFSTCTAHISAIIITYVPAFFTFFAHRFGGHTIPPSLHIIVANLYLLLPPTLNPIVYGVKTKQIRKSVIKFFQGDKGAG
Chain of OR56A3 (Homo sapiens) (Q8NH54 whole entry): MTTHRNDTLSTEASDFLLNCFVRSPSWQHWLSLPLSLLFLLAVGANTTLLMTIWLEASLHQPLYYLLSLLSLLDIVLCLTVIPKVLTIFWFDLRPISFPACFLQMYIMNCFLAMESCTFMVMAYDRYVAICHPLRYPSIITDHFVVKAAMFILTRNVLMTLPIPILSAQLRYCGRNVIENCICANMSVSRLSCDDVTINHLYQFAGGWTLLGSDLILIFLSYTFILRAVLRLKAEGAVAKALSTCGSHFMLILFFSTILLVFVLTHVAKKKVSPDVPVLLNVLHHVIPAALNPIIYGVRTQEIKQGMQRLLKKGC
Chain of OR52K2 (Homo sapiens) (Q8NGK3 whole entry): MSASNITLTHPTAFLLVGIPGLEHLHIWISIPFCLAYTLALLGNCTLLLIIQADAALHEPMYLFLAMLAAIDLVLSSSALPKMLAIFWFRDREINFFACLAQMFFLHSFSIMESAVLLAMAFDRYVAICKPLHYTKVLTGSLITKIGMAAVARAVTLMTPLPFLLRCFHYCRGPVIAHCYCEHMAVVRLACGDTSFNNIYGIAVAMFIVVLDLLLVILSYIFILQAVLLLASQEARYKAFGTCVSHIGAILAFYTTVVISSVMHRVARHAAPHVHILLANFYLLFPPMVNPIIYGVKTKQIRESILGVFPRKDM
Chain of OR56B4 (Homo sapiens) (Q8NH76 whole entry): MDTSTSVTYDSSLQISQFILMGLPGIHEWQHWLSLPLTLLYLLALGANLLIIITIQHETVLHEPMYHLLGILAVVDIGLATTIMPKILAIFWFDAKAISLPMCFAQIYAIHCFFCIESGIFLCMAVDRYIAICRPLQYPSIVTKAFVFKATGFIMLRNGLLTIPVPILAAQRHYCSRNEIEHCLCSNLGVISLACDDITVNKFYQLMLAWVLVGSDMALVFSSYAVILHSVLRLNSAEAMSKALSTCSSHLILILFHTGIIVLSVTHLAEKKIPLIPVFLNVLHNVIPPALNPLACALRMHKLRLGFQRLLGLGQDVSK
Chain of OR52N1 (Homo sapiens) (Q8NH53 whole entry): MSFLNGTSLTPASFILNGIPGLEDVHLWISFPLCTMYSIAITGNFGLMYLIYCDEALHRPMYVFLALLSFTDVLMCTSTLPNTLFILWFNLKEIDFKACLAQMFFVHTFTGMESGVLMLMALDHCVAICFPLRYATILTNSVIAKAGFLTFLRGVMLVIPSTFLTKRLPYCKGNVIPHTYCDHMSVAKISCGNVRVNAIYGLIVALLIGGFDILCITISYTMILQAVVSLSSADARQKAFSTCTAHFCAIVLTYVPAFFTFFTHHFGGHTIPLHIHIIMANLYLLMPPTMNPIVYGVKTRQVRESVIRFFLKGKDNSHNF
Chain of OR56A5 (Homo sapiens) (P0C7T3 whole entry): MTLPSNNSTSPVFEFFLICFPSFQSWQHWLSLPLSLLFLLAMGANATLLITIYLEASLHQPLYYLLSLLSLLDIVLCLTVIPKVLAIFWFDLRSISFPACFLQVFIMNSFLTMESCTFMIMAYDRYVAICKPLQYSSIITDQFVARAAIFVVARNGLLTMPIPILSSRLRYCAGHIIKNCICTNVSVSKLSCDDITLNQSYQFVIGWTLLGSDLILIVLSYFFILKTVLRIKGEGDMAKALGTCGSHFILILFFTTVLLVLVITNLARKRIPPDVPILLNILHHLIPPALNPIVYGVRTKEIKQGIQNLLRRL
Chain of OR56B1 (Homo sapiens) (Q8NGI3 whole entry): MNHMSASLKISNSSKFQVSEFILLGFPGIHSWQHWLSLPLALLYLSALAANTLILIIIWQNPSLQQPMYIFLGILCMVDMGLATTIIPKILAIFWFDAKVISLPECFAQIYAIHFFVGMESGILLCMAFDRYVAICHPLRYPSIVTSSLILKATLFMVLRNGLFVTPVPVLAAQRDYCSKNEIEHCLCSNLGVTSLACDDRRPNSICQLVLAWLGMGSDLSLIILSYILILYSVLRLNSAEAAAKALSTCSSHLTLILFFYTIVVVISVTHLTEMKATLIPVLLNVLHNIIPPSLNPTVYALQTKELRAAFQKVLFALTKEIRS
Chain of OR5A2 (Homo sapiens) (Q8NGI9 whole entry): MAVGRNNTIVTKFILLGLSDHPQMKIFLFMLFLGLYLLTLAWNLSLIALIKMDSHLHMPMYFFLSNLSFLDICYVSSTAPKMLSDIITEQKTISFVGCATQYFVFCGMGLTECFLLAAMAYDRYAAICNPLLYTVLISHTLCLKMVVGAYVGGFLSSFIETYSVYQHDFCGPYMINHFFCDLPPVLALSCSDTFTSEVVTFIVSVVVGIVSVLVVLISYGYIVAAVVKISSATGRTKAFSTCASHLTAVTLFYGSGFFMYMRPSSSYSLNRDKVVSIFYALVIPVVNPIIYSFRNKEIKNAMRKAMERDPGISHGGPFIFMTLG
Chain of OR52N4 (Homo sapiens) (Q8NGI2 whole entry): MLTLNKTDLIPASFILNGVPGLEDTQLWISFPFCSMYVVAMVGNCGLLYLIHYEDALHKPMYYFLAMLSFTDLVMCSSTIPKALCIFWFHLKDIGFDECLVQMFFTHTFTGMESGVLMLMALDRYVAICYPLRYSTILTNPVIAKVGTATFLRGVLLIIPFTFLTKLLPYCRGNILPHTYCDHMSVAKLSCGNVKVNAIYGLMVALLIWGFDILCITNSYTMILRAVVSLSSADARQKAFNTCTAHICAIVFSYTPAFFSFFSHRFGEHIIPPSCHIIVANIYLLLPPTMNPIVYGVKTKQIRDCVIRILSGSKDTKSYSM
Chain of OR52M1 (Homo sapiens) (Q8NGK5 whole entry): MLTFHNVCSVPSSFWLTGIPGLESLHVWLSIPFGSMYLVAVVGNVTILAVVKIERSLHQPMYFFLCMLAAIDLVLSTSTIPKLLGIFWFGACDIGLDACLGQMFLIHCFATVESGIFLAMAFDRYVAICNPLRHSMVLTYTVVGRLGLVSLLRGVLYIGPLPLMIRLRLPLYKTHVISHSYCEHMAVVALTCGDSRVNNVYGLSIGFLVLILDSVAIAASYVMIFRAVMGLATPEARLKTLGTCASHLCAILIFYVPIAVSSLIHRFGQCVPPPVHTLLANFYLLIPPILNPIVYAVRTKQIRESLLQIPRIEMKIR
Chain of OR52W1 (Homo sapiens) (Q6IF63 whole entry): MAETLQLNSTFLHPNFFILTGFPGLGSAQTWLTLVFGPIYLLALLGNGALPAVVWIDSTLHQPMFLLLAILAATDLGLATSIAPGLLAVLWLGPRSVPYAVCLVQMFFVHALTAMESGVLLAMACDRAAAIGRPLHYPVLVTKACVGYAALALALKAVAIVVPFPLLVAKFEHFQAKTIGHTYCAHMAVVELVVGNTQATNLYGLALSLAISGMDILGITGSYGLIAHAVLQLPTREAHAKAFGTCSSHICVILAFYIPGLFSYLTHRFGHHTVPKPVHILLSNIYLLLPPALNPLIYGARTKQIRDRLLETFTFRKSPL
Chain of OR52R1 (Homo sapiens) (Q8NGF1 whole entry): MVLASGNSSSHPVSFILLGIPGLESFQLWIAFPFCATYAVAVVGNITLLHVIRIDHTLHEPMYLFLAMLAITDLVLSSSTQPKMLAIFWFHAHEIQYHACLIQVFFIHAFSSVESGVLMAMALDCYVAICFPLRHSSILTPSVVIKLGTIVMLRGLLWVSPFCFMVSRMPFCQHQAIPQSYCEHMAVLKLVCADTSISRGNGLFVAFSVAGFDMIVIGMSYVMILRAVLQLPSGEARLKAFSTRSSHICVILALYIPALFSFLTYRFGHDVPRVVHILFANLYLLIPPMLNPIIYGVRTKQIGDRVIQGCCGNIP
Chain of OR52N2 (Homo sapiens) (Q8NGI0 whole entry): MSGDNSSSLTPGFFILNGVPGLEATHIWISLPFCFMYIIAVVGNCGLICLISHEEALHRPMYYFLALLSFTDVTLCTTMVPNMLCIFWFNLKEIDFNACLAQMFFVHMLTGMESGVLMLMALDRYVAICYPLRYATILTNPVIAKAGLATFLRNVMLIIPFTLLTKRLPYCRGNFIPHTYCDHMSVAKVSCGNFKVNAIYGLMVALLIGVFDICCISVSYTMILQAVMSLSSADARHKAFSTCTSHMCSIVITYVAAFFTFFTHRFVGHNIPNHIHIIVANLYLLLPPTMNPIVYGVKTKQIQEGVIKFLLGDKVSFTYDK
Chain of OR56A1 (Homo sapiens) (Q8NGH5 whole entry): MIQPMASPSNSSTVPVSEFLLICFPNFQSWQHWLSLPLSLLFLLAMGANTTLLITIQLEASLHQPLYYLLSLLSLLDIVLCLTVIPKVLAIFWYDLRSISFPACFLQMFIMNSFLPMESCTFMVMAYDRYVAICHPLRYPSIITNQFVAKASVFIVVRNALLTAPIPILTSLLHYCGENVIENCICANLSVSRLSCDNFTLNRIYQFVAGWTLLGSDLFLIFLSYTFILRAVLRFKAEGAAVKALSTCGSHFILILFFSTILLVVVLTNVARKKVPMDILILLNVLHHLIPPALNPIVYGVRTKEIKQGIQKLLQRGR
Chain of OR5A1 D183N (as listed by the source, stated change not applied): as the sequence (Q8NGJ0 whole entry) above, with D183N counted along it

C=CCOC(=O)Cc1ccccc1
not listed: OR52L1 (Homo sapiens) [2] | OR52Z1P (Homo sapiens) | OR56A4 (Homo sapiens)
inactive: all other assays above

Cc1c([N+](=O)[O-])c(C)c([N+](=O)[O-])c(C(C)(C)C)c1[N+](=O)[O-]
not listed: OR52L1 (Homo sapiens) [1] | OR5A1 D183N
inactive: all other assays above

From the M2OR odorant receptor database
